# Experimental data of several laboratories.
# Each line is one published result; the experiments were not run side by side.
# Target: Serine/threonine-protein kinase Nek2 (NEK2, Homo sapiens, UniProt P51955)
# Sequence (P51955 1-445, as in one of the studies): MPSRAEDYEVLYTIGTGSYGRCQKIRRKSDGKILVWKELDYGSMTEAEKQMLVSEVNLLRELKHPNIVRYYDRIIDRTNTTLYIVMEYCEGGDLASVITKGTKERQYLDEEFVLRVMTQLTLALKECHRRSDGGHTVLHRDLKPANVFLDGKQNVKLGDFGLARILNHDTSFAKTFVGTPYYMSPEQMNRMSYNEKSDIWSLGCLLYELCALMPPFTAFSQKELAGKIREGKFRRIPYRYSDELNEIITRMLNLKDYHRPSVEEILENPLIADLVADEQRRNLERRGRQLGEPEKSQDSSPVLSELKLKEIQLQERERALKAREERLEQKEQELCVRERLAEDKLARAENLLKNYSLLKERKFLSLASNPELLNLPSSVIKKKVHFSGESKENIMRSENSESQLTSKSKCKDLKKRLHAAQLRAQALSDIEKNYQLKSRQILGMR
Structure (SMILES),test,conditions,remaining binding [%]
C[C@H]1CCN(c2nccc(-c3cnn4ncccc34)n2)C1,binding,1 µM,90
O=C(NCC1CCOCC1)c1n[nH]cc1NC(=O)c1c(F)cccc1F,"binding, competition with immobilised ligand",1 µM,87
CN(c1nccc(-c2cnn3ncccc23)n1)C1CC1,binding,1 µM,100
O=C(N[C@H]1CCCCC/C=C\C2C[C@@]2(C(=O)O)NC(=O)[C@@H]2C[C@@H](Oc3ccncc3)CN2C1=O)OC1CCCC1 (some centres unmarked),"binding, competition with immobilised ligand",1 µM,94
CN(C)c1nccc(-c2cnc3ncccn23)n1,binding,1 µM,93
FC(F)(F)Oc1cccc(-c2cnc3ccc(-c4ccncc4)nn23)c1,"cell-free assay, competition with immobilised ligand",5 µM,74
Cn1cc(Cl)c2c(Oc3c(F)cc(Nc4cc(Cl)nc(N)n4)cc3F)ccnc21,"cell-free assay, competition with immobilised ligand",0.1 µM,100
CN(CCCC(F)(F)F)c1nccc(-c2cnn3ncccc23)n1,binding,1 µM,100
COc1ncc2cc3ccccc3nc2c1C#N,"cell-free assay, competition with immobilised ligand",5 µM,85
O=C(c1ccc(Nc2ncc(Cl)c(-c3cc4ccccc4s3)n2)cc1)N1CCC(N2CCCC2)CC1,"binding, competition with immobilised ligand",1 µM,83
CCN1CCN(Cc2ccc(C(=O)Nc3ccc(C)c(Oc4ccc5c(c4)CC(=O)N5)c3)cc2C(F)(F)F)CC1,"binding, competition with immobilised ligand",1 µM,100
COc1cnc(Nc2cccc(S(N)(=O)=O)c2)nc1N1CCN(c2ccccc2)CC1,"binding, competition with immobilised ligand",1 µM,97
CC1=C(C#N)C(c2ccc3c(c2)c(NC(=O)c2ccccc2C)nn3C)C(C#N)=C(C)N1,"cell-free assay, competition with immobilised ligand",1 µM,100
CNC(=O)[C@@H]1CC[C@@H](n2c(-c3ccc4cnccc4c3)nc3ccc(C(=O)NCc4cccc(C(N)=O)c4)cc32)C1,"binding, competition with immobilised ligand",1 µM,97
CCCCN(CCCC)C(=O)CN1C[C@@H](c2cc(OC)c3c(c2)OCO3)[C@H](C(=O)O)[C@H]1CC(C)(C)CCC,"cell-free assay, competition with immobilised ligand",1 µM,98.7
O=C(NCCCN1CCOCC1)c1ccc(Nc2ncc(Cl)c(-c3ccc(Cl)s3)n2)cc1,"binding, competition with immobilised ligand",1 µM,75
N[C@H]1CCN(c2nccc(-c3cnn4ncccc34)n2)C1,binding,1 µM,100
O=C(NCCCC1CCCCC1)c1ccc(CNC(=O)c2cnn(-c3ccccc3)c2C(F)(F)F)cc1,"cell-free assay, competition with immobilised ligand",0.1 µM,100
CN(C)c1nccc(-c2cnn3ncccc23)n1,binding,1 µM,100
CC(=O)N1CCC(c2ccc(C(=O)NC(=N)N)cc2C(F)(F)F)CC1,"cell-free assay, competition with immobilised ligand",1 µM,100
